From ChEMBL document CHEMBL5608214, “Novel tetrasubstituted 5-Arylamino pyrazoles able to interfere with angiogenesis and Ca2+ mobilization” (Eur J Med Chem, 2024)
The source made the active and inactive calls. The rule behind the calls is not given here.

test system: SK-MEL-28; assay: Antiproliferative activity against human SK-MEL-28 cells assessed as cell growth at 10 uM incubated for 48 hrs by MTT assay relative to control; format: functional; conditions: read-out: Activity
Procedure, shortened: (§1)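 Cells in DMEM with 10 % FBS, 2 mM glutamine and pen-strep, 37 °C, 5 % CO₂, plated to reach 80–90 % confluence at endpoint. At 16 h, compounds were added from a 10 mM DMSO stock to 10 μM final. After 48 h, MTT (2 mg/mL in PBS) was added for 4 h, formazan dissolved in DMSO, and OD read at 570 nm. Results are % of solvent control; three runs, six replicates each, mean ± SD.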

Row | SMILES | growth at 10 µM [%]
1 | CCOC(=O)c1c(Nc2cccc3ccccc23)nn(CC(O)c2ccccc2)c1N (configuration not stated) | 141
2 | CCCC(O)Cn1nc(Nc2ccccc2)c(C(=O)OCC)c1N (configuration not stated) | 97
3 | CCCC(O)Cn1nc(Nc2ccc(OC)cc2)c(C(=O)OCC)c1N (configuration not stated) | 120
4 | CCOC(=O)c1c(Nc2ccc(OC)cc2)nn(CC(O)c2ccccc2)c1N (configuration not stated) | 134

test system: SK-OV-3; assay: Antiproliferative activity against human SK-OV-3 cells assessed as cell growth at 10 uM incubated for 48 hrs by MTT assay relative to control; format: functional; conditions: read-out: Activity; procedure, shortened: as §1

Row | SMILES | growth at 10 µM [%]
5 | CCOC(=O)c1c(Nc2cccc3ccccc23)nn(CC(O)c2ccccc2)c1N (configuration not stated) | 116
6 | CCCC(O)Cn1nc(Nc2ccccc2)c(C(=O)OCC)c1N (configuration not stated) | 104
7 | CCCC(O)Cn1nc(Nc2ccc(OC)cc2)c(C(=O)OCC)c1N (configuration not stated) | 110
8 | CCOC(=O)c1c(Nc2ccc(OC)cc2)nn(CC(O)c2ccccc2)c1N (configuration not stated) | 102

test system: MCF7; assay: Antiproliferative activity against human MCF7 cells assessed as cell growth at 10 uM incubated for 48 hrs by MTT assay relative to control; format: functional; conditions: read-out: Activity; procedure, shortened: as §1

Row | SMILES | growth at 10 µM [%]
9 | CCOC(=O)c1c(Nc2cccc3ccccc23)nn(CC(O)c2ccccc2)c1N (configuration not stated) | 97
10 | CCCC(O)Cn1nc(Nc2ccccc2)c(C(=O)OCC)c1N (configuration not stated) | 110
11 | CCCC(O)Cn1nc(Nc2ccc(OC)cc2)c(C(=O)OCC)c1N (configuration not stated) | 109
12 | CCOC(=O)c1c(Nc2ccc(OC)cc2)nn(CC(O)c2ccccc2)c1N (configuration not stated) | 98

test system: A549; assay: Antiproliferative activity against human A549 cells assessed as cell growth at 10 uM incubated for 48 hrs by MTT assay relative to control; format: functional; conditions: read-out: Activity; procedure, shortened: as §1

Row | SMILES | growth at 10 µM [%]
13 | CCOC(=O)c1c(Nc2cccc3ccccc23)nn(CC(O)c2ccccc2)c1N (configuration not stated) | 88
14 | CCCC(O)Cn1nc(Nc2ccccc2)c(C(=O)OCC)c1N (configuration not stated) | 115
15 | CCCC(O)Cn1nc(Nc2ccc(OC)cc2)c(C(=O)OCC)c1N (configuration not stated) | 98
16 | CCOC(=O)c1c(Nc2ccc(OC)cc2)nn(CC(O)c2ccccc2)c1N (configuration not stated) | 100

test system: SK-BR-3; assay: Antiproliferative activity against human SK-BR-3 cells assessed as cell growth at 10 uM incubated for 48 hrs by MTT assay relative to control; format: functional; conditions: read-out: Activity; procedure, shortened: as §1

Row | SMILES | growth at 10 µM [%]
17 | CCOC(=O)c1c(Nc2cccc3ccccc23)nn(CC(O)c2ccccc2)c1N (configuration not stated) | 118
18 | CCCC(O)Cn1nc(Nc2ccccc2)c(C(=O)OCC)c1N (configuration not stated) | 107
19 | CCCC(O)Cn1nc(Nc2ccc(OC)cc2)c(C(=O)OCC)c1N (configuration not stated) | 106
20 | CCOC(=O)c1c(Nc2ccc(OC)cc2)nn(CC(O)c2ccccc2)c1N (configuration not stated) | 115

test system: HeLa; assay: Antiproliferative activity against human HeLa cells assessed as cell growth at 10 uM incubated for 48 hrs by MTT assay relative to control; format: functional; conditions: read-out: Activity; procedure, shortened: as §1

Row | SMILES | growth at 10 µM [%]
21 | CCOC(=O)c1c(Nc2cccc3ccccc23)nn(CC(O)c2ccccc2)c1N (configuration not stated) | 104
22 | CCCC(O)Cn1nc(Nc2ccccc2)c(C(=O)OCC)c1N (configuration not stated) | 97
23 | CCCC(O)Cn1nc(Nc2ccc(OC)cc2)c(C(=O)OCC)c1N (configuration not stated) | 111
24 | CCOC(=O)c1c(Nc2ccc(OC)cc2)nn(CC(O)c2ccccc2)c1N (configuration not stated) | 111

test system: HepG2; assay: Antiproliferative activity against human HepG2 cells assessed as cell growth at 10 uM incubated for 48 hrs by MTT assay relative to control; format: functional; conditions: read-out: Activity; procedure, shortened: as §1

Row | SMILES | growth at 10 µM [%]
25 | CCOC(=O)c1c(Nc2cccc3ccccc23)nn(CC(O)c2ccccc2)c1N (configuration not stated) | 118
26 | CCCC(O)Cn1nc(Nc2ccccc2)c(C(=O)OCC)c1N (configuration not stated) | 106
27 | CCCC(O)Cn1nc(Nc2ccc(OC)cc2)c(C(=O)OCC)c1N (configuration not stated) | 110
28 | CCOC(=O)c1c(Nc2ccc(OC)cc2)nn(CC(O)c2ccccc2)c1N (configuration not stated) | 115

test system: MDA-MB-231; assay: Antiproliferative activity against human MDA-MB-231 cells assessed as cell growth at 10 uM incubated for 48 hrs by MTT assay relative to control; format: functional; conditions: read-out: Activity; procedure, shortened: as §1

Row | SMILES | growth at 10 µM [%]
29 | CCOC(=O)c1c(Nc2cccc3ccccc23)nn(CC(O)c2ccccc2)c1N (configuration not stated) | 149
30 | CCCC(O)Cn1nc(Nc2ccccc2)c(C(=O)OCC)c1N (configuration not stated) | 103
31 | CCCC(O)Cn1nc(Nc2ccc(OC)cc2)c(C(=O)OCC)c1N (configuration not stated) | 143
32 | CCOC(=O)c1c(Nc2ccc(OC)cc2)nn(CC(O)c2ccccc2)c1N (configuration not stated) | 147

test system: not listed separately; assay: Antiproliferative activity against human GM06114 cells assessed as cell growth at 10 uM incubated for 48 hrs by MTT assay relative to control; format: toxicity, cell-based; conditions: read-out: Activity; procedure, shortened: as §1

Row | SMILES | viability at 48 h, 10 µM [%]
33 | CCOC(=O)c1c(Nc2cccc3ccccc23)nn(CC(O)c2ccccc2)c1N (configuration not stated) | 81
34 | CCCC(O)Cn1nc(Nc2ccccc2)c(C(=O)OCC)c1N (configuration not stated) | 112
35 | CCCC(O)Cn1nc(Nc2ccc(OC)cc2)c(C(=O)OCC)c1N (configuration not stated) | 75
36 | CCOC(=O)c1c(Nc2ccc(OC)cc2)nn(CC(O)c2ccccc2)c1N (configuration not stated) | 70

test system: not listed separately; assay: Antiproliferative activity against human HUVEC cells assessed as cell growth at 10 uM incubated for 48 hrs by MTT assay relative to control; format: toxicity, cell-based; conditions: read-out: Activity; procedure, shortened: as §1

Row | SMILES | viability at 48 h, 10 µM [%]
37 | CCOC(=O)c1c(Nc2cccc3ccccc23)nn(CC(O)c2ccccc2)c1N (configuration not stated) | 98
38 | CCCC(O)Cn1nc(Nc2ccccc2)c(C(=O)OCC)c1N (configuration not stated) | 100
39 | CCCC(O)Cn1nc(Nc2ccc(OC)cc2)c(C(=O)OCC)c1N (configuration not stated) | 95
40 | CCOC(=O)c1c(Nc2ccc(OC)cc2)nn(CC(O)c2ccccc2)c1N (configuration not stated) | 99

test system: HUVEC; assay: Anti-angiogenetic activity in human HUVEC cells assessed as reduction in tube length at 10 uM incubated for 12 hrs by microscopy; format: functional, cell-based; conditions: not given
Procedure, shortened: (§2)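 HUVEC seeded at 2 × 10⁴ cells/well onto gelled Matrigel (mixed 1:1 with EGM-2, set 30 min at 37 °C). Cells were exposed to test agents at 10 μM for 12 h with no stimulus; untreated wells served as control. Tube long axis and branching points were counted in 10 random fields per well at 10× (Angiogenesis Analyzer), giving mean tube length per well. Mean of at least three independent experiments.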

Row | SMILES | Activity
41 | CCOC(=O)c1c(Nc2cccc3ccccc23)nn(CC(O)c2ccccc2)c1N (configuration not stated) | Active
42 | CCCC(O)Cn1nc(Nc2ccccc2)c(C(=O)OCC)c1N (configuration not stated) | Active
43 | CCCC(O)Cn1nc(Nc2ccc(OC)cc2)c(C(=O)OCC)c1N (configuration not stated) | Active

test system: HUVEC; assay: Anti-angiogenetic activity in human HUVEC cells assessed as reduction in tube branching at 10 uM incubated for 12 hrs by microscopy; format: functional, cell-based; conditions: not given; procedure, shortened: as §2

Row | SMILES | Activity
44 | CCOC(=O)c1c(Nc2cccc3ccccc23)nn(CC(O)c2ccccc2)c1N (configuration not stated) | Active
45 | CCCC(O)Cn1nc(Nc2ccccc2)c(C(=O)OCC)c1N (configuration not stated) | Active
46 | CCCC(O)Cn1nc(Nc2ccc(OC)cc2)c(C(=O)OCC)c1N (configuration not stated) | Active

test system: HUVEC; assay: Anti-angiogenetic activity in human HUVEC cells assessed as number of tube branching points at 10 uM incubated for 12 hrs by microscopy; format: functional; conditions: not given; procedure, shortened: as §2

Row | SMILES | Activity
47 | CCOC(=O)c1c(Nc2cccc3ccccc23)nn(CC(O)c2ccccc2)c1N (configuration not stated) | <15
48 | CCCC(O)Cn1nc(Nc2ccccc2)c(C(=O)OCC)c1N (configuration not stated) | <15

test system: HUVEC; assay: Anti-angiogenetic activity in human HUVEC cells assessed as relative tube length at 10 uM incubated for 12 hrs by microscopy; format: functional; conditions: not given; procedure, shortened: as §2

Row | SMILES | Activity
49 | CCOC(=O)c1c(Nc2cccc3ccccc23)nn(CC(O)c2ccccc2)c1N (configuration not stated) | <20
50 | CCCC(O)Cn1nc(Nc2ccccc2)c(C(=O)OCC)c1N (configuration not stated) | <20

test system: HUVEC; assay: Inhibition of cell migration in human HUVEC cells at 10 uM incubated for 24 hrs by wound healing assay; format: functional, cell-based; conditions: not given
Procedure, shortened: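 Confluent HUVEC monolayers (2 × 10⁵/well, 24 h) were scratched with a p10 tip and treated at 10 μM with mitomycin C 10 μg/ml to block mitosis. Wounds were photographed at 0 and 24 h (4× phase contrast). Migration was taken as the change in distance covered by the wound edges. n = 3 independent experiments, mean ± SD.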

Row | SMILES | inhibition
51 | CCCC(O)Cn1nc(Nc2ccccc2)c(C(=O)OCC)c1N (configuration not stated) | Active

test system: HUVEC; assay: Inhibition of cell invasion in human HUVEC cells at 10 uM incubated for 24 hrs by transwell assay; format: functional, cell-based; conditions: not given
Procedure, shortened: (§3)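 Transwell inserts with 8.0 pore size were coated with Matrigel 1:3 in serum-free medium. HUVEC (2 × 10⁴/insert) went in serum-free medium in the upper chamber, with treatments (10 μM) in growth medium below, for 24 h at 37 °C. Filters were fixed in 4 % paraformaldehyde then methanol and stained with 0.5 % crystal violet. Cells on the lower surface were counted in ten random fields at 10×. n = 3.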

Row | SMILES | inhibition
52 | CCCC(O)Cn1nc(Nc2ccccc2)c(C(=O)OCC)c1N (configuration not stated) | Active

test system: HUVEC; assay: Inhibition of cell invasion in human HUVEC cells assessed as number of cells at 10 uM incubated for 24 hrs by transwell assay; format: functional; conditions: not given; procedure, shortened: as §3

Row | SMILES | Activity
53 | CCCC(O)Cn1nc(Nc2ccccc2)c(C(=O)OCC)c1N (configuration not stated) | 364

test system: HUVEC; assay: Anti-angiogenetic activity in human HUVEC cells assessed as number of tube branching points at 10 uM incubated for 12 hrs in presence of tumor secretome from human MIA PaCa-2 cell supernatant by microscopy (reference value: 17); format: functional; conditions: not given

Row | SMILES | Activity
54 | CCCC(O)Cn1nc(Nc2ccccc2)c(C(=O)OCC)c1N (configuration not stated) | ~8

test system: HUVEC; assay: Anti-angiogenetic activity in human HUVEC cells assessed as relative tube length at 10 uM incubated for 12 hrs in presence of tumor secretome from human MIA PaCa-2 cell supernatant by microscopy (reference value: 108); format: functional; conditions: not given

Row | SMILES | Activity
55 | CCCC(O)Cn1nc(Nc2ccccc2)c(C(=O)OCC)c1N (configuration not stated) | 55

test system: not listed separately; assay: Effect on intracellular calcium signaling in human HUVEC cells assessed as inhibition of calcium mobilization by measuring fluorescence intensity at 10 uM incubated for 1 hr by Fluo-4 a.m. cytofluorimetric assay relative to control; format: functional; parameters: scale not given: the % may be the effect or the level left; conditions: not given
Procedure, shortened: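 Trypsinized HUVEC at 5 × 10⁵/ml were treated with compounds at 10 μM in PBS for 1 h at room temperature, washed, then loaded with 2.5 μM Fluo-4 AM (0.06 % DMSO final) for 45 min at 37 °C. Fluorescence was read by flow cytometry with a 530/30 filter. Ionomycin served as positive control and EDTA (added 15 min before) as negative control. n = 3, mean ± SD.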

Row | SMILES | Activity [%]
56 | CCCC(O)Cn1nc(Nc2ccccc2)c(C(=O)OCC)c1N (configuration not stated) | 23

test system: HUVEC; assay: Effect on conformation of actin filament organization in human HUVEC cells at 10 uM treated for 24 hrs by immunofluorescence assay; format: functional, cell-based; conditions: not given
Procedure, shortened: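 HUVEC were left untreated or treated 24 h at 10 μM final. Cells were then fixed on coverslips in 4 % paraformaldehyde, permeabilized with 0.2 % Triton X-100 and blocked with 20 % goat serum. F-actin was stained with FITC-phalloidin (5 µg/ml, 2 h, room temperature, dark) and nuclei with Hoechst 33342. Cells were imaged by confocal microscopy.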

Row | SMILES | Activity
57 | CCCC(O)Cn1nc(Nc2ccccc2)c(C(=O)OCC)c1N (configuration not stated) | Active
